From PubChem BioAssay AID1385 (PCMD, 2008)
The campaign covered roughly 200,000 compounds. About 170 (0.085%) were called active.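 The calls were made as follows: active = inhibition above 40% at the single screening dose; inactive = the rest.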 This excerpt belongs to a sample that is enriched for actives.

Molecular target: DNA repair protein RAD51 homolog 1 (Homo sapiens) (UniProt Q06609)
Test: blockers of RAD51-mediated homologous recombination – biochemical, fluorescence, primary screen (AID 1385);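 also: 0% = DMSO control wells and 100% = blanks with heterologous ssDNA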
Conditions: hRad51 DNA strand exchange, fluorescence dequenching; at 10 µM; active compounds read high
How it was run: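 Test system – preformed human Rad51 ssDNA filaments · Reagent – Donor/quencher-labelled 47-bp dsDNA substrate · Incubation – 37 °C 15-min filament assembly, 30-min compound preincubation, 15-min exchange · Signal – FRET fluorescence dequenching, excitation 485 nm, emission 520 nm · Read-out – percent inhibition from fluorescence, normalised to plate control and blank means · Benchmarks – plate control and blank wells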

Chain of DNA repair protein RAD51 homolog 1 (Homo sapiens) (Q06609 whole entry, looked up): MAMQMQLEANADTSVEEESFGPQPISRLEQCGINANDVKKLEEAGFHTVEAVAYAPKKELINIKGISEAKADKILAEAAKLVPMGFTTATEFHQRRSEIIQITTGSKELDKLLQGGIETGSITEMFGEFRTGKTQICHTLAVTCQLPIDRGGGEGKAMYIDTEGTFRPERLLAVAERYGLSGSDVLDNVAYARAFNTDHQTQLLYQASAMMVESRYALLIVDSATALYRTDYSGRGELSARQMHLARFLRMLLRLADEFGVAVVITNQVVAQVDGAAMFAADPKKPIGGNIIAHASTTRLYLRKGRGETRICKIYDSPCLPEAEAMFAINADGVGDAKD

Row | SMILES | inhibition
1 | CCN(CC)CCOc1ccc2c(c1)C(=NNC(=O)c1ccccn1)c1cc(OCCN(CC)CC)ccc1-2 | 99% (active)
2 | O=C(O)COCC(=O)NCc1csc2ccc(Cl)cc12 | 15% (inactive)
3 | CN(C)CCCN(Cc1cc2cc3c(cc2[nH]c1=O)OCCO3)C(=O)NC1CCCCC1 | 0.9% (inactive)
4 | COc1ccc(NC(=O)C2=C(C)NC(=O)NC2c2ccccc2[N+](=O)[O-])cc1 (centres undefined) | 0.69% (inactive)
5 | CCSC1=NCCN1S(=O)(=O)c1ccc(F)cc1 | -1.84% (inactive)
6 | CC12CN3CCN(CC(C3)/C1=N\NC(=O)c1ccccc1N)C2 | -2.47% (inactive)
7 | CNC1(c2nnnn2-c2c(C)cccc2C)CCOC(C)(C)C1 (centres undefined) | 5.82% (inactive)
8 | O=C(Cc1cccc2ccccc12)NNC(=O)Nc1ccc(Cl)cc1 | 18.3% (inactive)
9 | COc1ccc(C(=O)O/N=C(\N)Cc2ccc(Cl)cc2Cl)cc1OC | 1.56% (inactive)
10 | CCc1nc(NCCO)c(C#N)c2c1CCCC2 | 18.4% (inactive)
11 | Cc1onc(-c2c(Cl)cccc2Cl)c1C(=O)NNC(=O)c1c(-c2c(Cl)cccc2Cl)noc1C | 9.44% (inactive)
12 | COc1ccc(Cc2nnc(NS(=O)(=O)Cc3ccccc3)s2)cc1 | -0.75% (inactive)
13 | Cc1cc(=O)oc2c(C(=O)c3ccccc3)c(OCC(N)=O)ccc12 | -5.93% (inactive)
14 | Cc1cc(=O)oc2cc(OCC(=O)Nc3nnc(C4CC4)s3)ccc12 | 27.8% (inactive)
15 | CC(NC(=O)C(=O)Nc1nccs1)c1ccccc1 (centres undefined) | 2.32% (inactive)
16 | CCCN(CCC)S(=O)(=O)c1ccc(C(=O)N2CC3CCC(CC3)C2)cc1 | 4.87% (inactive)
17 | CCC(C)(C)NC(=O)C(c1ccc(O)cc1)N(C(=O)Cn1nnc2ccccc21)c1ccc(NC(C)=O)cc1 (centres undefined) | -8.67% (inactive)
18 | CCOC(=O)c1cc(C)nc(S(C)(=O)=O)c1C#N | 16% (inactive)
19 | C/C(Cc1ccccc1)=N\NC(=O)CNC(=O)c1ccccc1Cl | 11.3% (inactive)
20 | CC(OC(=O)c1ccc(NS(=O)(=O)c2ccc3[nH]c(=O)[nH]c3c2)cc1)C(=O)Nc1cccc(Cl)c1Cl (centres undefined) | 1.25% (inactive)
21 | OC(CNCc1ccc2c(c1)OCO2)COc1ccccc1 (centres undefined) | 1.14% (inactive)
22 | O=C(CCl)Nc1cccc(CP(=O)(c2ccccc2)c2ccccc2)c1 | 3.48% (inactive)

Row | SMILES | inhibition
23 | NS(=O)(=O)c1ccc(NC(=O)COC(=O)c2cc3ccccc3oc2=O)cc1 | 3.3% (inactive)
24 | CCNC(=S)N1CCN(CCN=CC2=C(O)CC(C)(C)CC2=O)CC1 | 16.2% (inactive)
25 | Cn1c(=O)c(=O)n(C)c2cc(S(=O)(=O)NCCN3CCN(c4ccccc4F)CC3)ccc21 | 0.68% (inactive)
26 | COc1ccccc1-n1c(SCC(=O)O)nc2sc3c(c2c1=O)CCC3 | 4.79% (inactive)
27 | CCn1c(SCC(=O)Nc2sc(C)c(C)c2C#N)nnc1C1CC1 | -26.7% (inactive)
28 | CC(C)(C)c1ccc(/C=C2\Oc3c(ccc(O)c3CN3CCN(CCO)CC3)C2=O)cc1 | -31.8% (inactive)
29 | COc1cccc(Nc2nc(N)c([N+](=O)[O-])c(NCc3ccco3)n2)c1 | 1.8% (inactive)
30 | CCC(=O)NC(=Nc1nc2ccccc2s1)NC(=O)CC | -4.35% (inactive)
31 | CC(C)S(=O)(=O)c1csc(NC(=O)Nc2ccc(Cl)cc2)c1Cl | -3.14% (inactive)
32 | CCn1c(CN2C(=O)CSc3ccccc32)n[nH]c1=S | 3.47% (inactive)
33 | Cc1cc(NC(=O)OC(C)C)ccc1-c1ccc(NC(=O)OC(C)C)cc1C | -19.8% (inactive)
34 | Cn1c(SCC(=O)N/N=C/c2ccc(O)c(O)c2)nc2ccccc21 | -10.2% (inactive)
35 | O=C(NCCN1CCOCC1)c1ccc2c(c1)N(Cc1ccc(Cl)cc1)CCS2 | 22.5% (inactive)
36 | Cc1cc(C)cc(NC(=O)NC2CCN(CC(=O)Nc3cccc(Cl)c3C)CC2)c1 | -8.77% (inactive)
37 | COc1ccc(OC)c(NC(=O)N[C@H](Cc2ccccc2)C(=O)NN)c1 | 19% (inactive)
38 | S=c1nc2ccccc2c2nc(-c3cccnc3)[nH]n12 | 1.9% (inactive)
39 | Cc1nc2nc(SCC(=O)c3ccccc3)[nH]c2cc1Br | -17.9% (inactive)
40 | COc1cccc(CC(=O)Nc2ccc(-c3csc(C)n3)cc2)c1 | 6% (inactive)
41 | CCN(CC)c1ccc(NC(=O)C2CCC(CNc3c(N4CCCC4)c(=O)c3=O)CC2)c(C)c1 (centres undefined) | 15.6% (inactive)
42 | Clc1ccc(C[n+]2cc(-c3ccc(Cl)cc3)n3c2CCC3)cc1 | 16.8% (inactive)
43 | Cc1ccc(Nc2c3c(nc4ccccc24)CCC3)cc1 | 16.7% (inactive)
44 | NC(=O)c1nnsc1-c1ccc(-c2snnc2C(N)=O)cc1 | -31.9% (inactive)

Row | SMILES | inhibition
45 | CN1CCc2nc(SC(C(=O)O)c3ccccc3)c(C#N)c(-c3cccs3)c2C1 (centres undefined) | -22.2% (inactive)
46 | COc1ccc(NC(=O)CSc2ncnc3[nH]ncc23)cc1 | -5.26% (inactive)
47 | Clc1ccc(C[n+]2cc(-c3ccccc3)n3c2CCC3)cc1 | 18.9% (inactive)
48 | Cn1c2c(c(=O)n(C)c1=O)C(c1cccc(F)c1)C(C#N)=C(N)O2 (centres undefined) | 1.62% (inactive)
49 | CSC1=NCCN1C(=O)c1ccc(S(=O)(=O)N2CCOCC2)cc1 | -4.11% (inactive)
50 | O=C(Nc1cccc2c1N(C(=O)c1ccco1)CCC2)c1ccco1 | 15.4% (inactive)
51 | NC(=O)c1ccc(NC(=O)COC(=O)c2ccc([N+](=O)[O-])cc2)cc1 | -14.5% (inactive)
52 | COc1ccc(NS(=O)(=O)c2ccc(N3CCOCC3)c(NC(=O)c3ccccc3Br)c2)cc1 | 17% (inactive)
53 | COC(=O)c1cc(C(=O)OCC(=O)Nc2cc(C)on2)cc([N+](=O)[O-])c1 | -19.8% (inactive)
54 | Cc1ccc2c(c1)nnc1nnc(SCC(=O)O)n12 | 3.89% (inactive)
55 | Cn1cnc(S(=O)(=O)Nc2ccc3c(c2)OCCO3)c1 | 10.8% (inactive)
56 | CN(C)S(=O)(=O)c1ccc(C(=O)NCC(C)(C)N2CCOCC2)cc1 | -11.7% (inactive)
57 | CCCSc1ncccc1C(=O)O | 14.8% (inactive)
58 | CCCc1nc2c(c(=O)c3ccccc3n2C)c(=O)n1-c1cc(C)cc(C)c1 | 20% (inactive)
59 | Cc1nc2cc(NC(=O)Nc3cccc(F)c3)ccc2n1C | 2.24% (inactive)
60 | O=C1/C(=C/c2coc3ccc(O)cc3c2=O)SC(=S)N1c1ccccc1 | -16.3% (inactive)
61 | N#Cc1c(NCCO)ccc([N+](=O)[O-])c1NCCO | 16.9% (inactive)
62 | Oc1c(Br)cc(/C=N/NC(=S)NCC2CCCO2)cc1Br (centres undefined) | -9.24% (inactive)
63 | COc1ccc(CN2CC[C@H]3C=CC[C@@H](C(=O)N4CCOCC4)[C@H]3C2=O)cc1OC | -2.64% (inactive)
64 | CNC(=O)c1csc(Cc2c(Cl)sc3ccc(Cl)cc23)n1 | 5.52% (inactive)
65 | Cc1cc(N)n(-c2ccc(S(=O)(=O)N3CCCC3)cc2[N+](=O)[O-])n1 | 4.97% (inactive)
66 | CCOC(=O)COc1nc(C)cc(C(F)(F)F)c1C#N | -33.8% (inactive)

Row | SMILES | inhibition
67 | CC(C)CC(=O)N/C(N)=N/c1nc2ccccc2s1 | 82.8% (active)
68 | COc1cc(OC)c(OC)cc1/C=N/Nc1ncnc2c1[nH]c1ccc(C)cc12 | -8.84% (inactive)
69 | CC(C)CC(=O)NC(=S)NCc1ccccc1 | 1.47% (inactive)
70 | O=C(O)c1ccccc1C(=O)Nc1ccccc1[N+](=O)[O-] | 10.6% (inactive)
71 | Nc1ccccc1SC(C[N+](=O)[O-])c1ccccc1 (centres undefined) | 14.8% (inactive)
72 | CSc1sc(C(=O)NNC(=O)c2ccc(Cl)cc2)c2c1C=CCC2 | -9.57% (inactive)
73 | N#CC1=C(N)Oc2c(ccc3cccnc23)C1c1ccncc1 (centres undefined) | 12.7% (inactive)
74 | O=C(C1=C(O)C(=O)N(CCOCCO)C1c1ccccn1)c1cccs1 (centres undefined) | 21.9% (inactive)
75 | CCn1c(=O)c2cc(C(=O)Nc3cccc(C(C)=O)c3)sc2c2ccccc21 | -1.26% (inactive)
76 | Cc1ccnc(NC(=O)c2ccc(NC(=O)c3ccco3)cc2)c1 | -5.85% (inactive)
77 | COC(=O)c1ccc(C(NC(=O)OCc2ccccc2)/C(F)=C/[C@@H](C)C(=O)O)cc1 (some centres undefined) | -2.27% (inactive)
78 | COc1ccc(/C(C)=N/N2CCOCC2)c(O)c1 | 16.1% (inactive)
79 | Cc1ccc(-c2nc(SCC(=O)Nc3ccccc3OC(F)F)c3c(C)c(C(=O)O)sc3n2)cc1 | -23.3% (inactive)
80 | N#Cc1ccc(Oc2ccc(C(F)(F)F)cc2NC(=O)c2ccc(F)cc2)cc1 | 18.6% (inactive)
81 | FC(F)(F)c1cccc(-c2nc(COc3ccc(Cl)cc3Cl)no2)c1 | 4.51% (inactive)
82 | CCCc1c(C(=O)Nc2ccc(F)cc2)cnn1-c1ccccc1 | -9.46% (inactive)
83 | Cc1c(NC(=O)CN2C(=O)C(=O)N(Cc3ccccc3)C2=O)c(=O)n(-c2ccccc2)n1C | 1.05% (inactive)
84 | CC(C)CCN1NC2(CCC(C)CC2)NC1=S (centres undefined) | 7.9% (inactive)
85 | CC(C)(C)c1cc(NC(=O)NN2CCOCC2)nn1-c1c(Cl)cc(Cl)cc1Cl | -14% (inactive)
86 | O=c1cc(CCl)nc2scc(-c3ccccc3)n12 | -3.51% (inactive)
87 | CCC(C)(NC(=O)c1ccccn1)C(=O)NC1CCCCC1 (centres undefined) | 14.2% (inactive)
88 | O=C(O)CC12CC3CC(C1)CC(n1ncc(NCc4ccc(F)cc4)c(Cl)c1=O)(C3)C2 | -1.62% (inactive)

Row | SMILES | inhibition
89 | Cc1nc(-c2ccc(Cl)cc2)sc1C1(C)CC(c2ccc(Br)cc2)=NO1 (centres undefined) | -6.72% (inactive)
90 | CC(C)(C)c1cc(C(=O)NN)n(Cc2ccc(Cl)cc2Cl)n1 | 9.98% (inactive)
91 | Cc1cc(C(=O)OCC(=O)Nc2nccs2)c2ccccc2n1 | -4.52% (inactive)
92 | Cc1c(CCC(=O)O)c(=O)oc2cc3occ(-c4ccccc4)c3cc12 | 3.32% (inactive)
93 | CC(=O)NCc1ccc(S(=O)(=O)NC2CCN(Cc3ccccc3)CC2)cc1 | -43.1% (inactive)
94 | O=S(=O)(c1ccccc1)N1CN(Cc2ccc(F)cc2)c2nc3ccccc3nc21 | 7.4% (inactive)
95 | O=C1NNC(c2ccccc2)=N/C1=C\c1ccc(Cl)cc1 | -17% (inactive)
96 | COc1ccc(CN(Cc2ccc(OC)cc2)C(=O)c2cccs2)cc1 | 2.36% (inactive)
97 | Cc1ccc(-c2cc(C(=O)NN)n[nH]2)o1 | 8.49% (inactive)
98 | COC(=O)[C@H](CC(C)C)NC(=O)N1CCCCC1C (some centres undefined) | -6.96% (inactive)
99 | CCOC(=O)CN(C(=O)COc1nc(C)cc(C)c1C#N)c1ccc(Cl)cc1 | 1.01% (inactive)
100 | Fc1ccc(Nc2nnns2)cc1 | -7.15% (inactive)
101 | NNC(=O)c1ccc(COCC(F)(F)C(F)F)cc1 | 1.4% (inactive)
102 | COc1ccccc1N1CCN(C(=O)CSc2ncnc3c2cnn3-c2ccc(C)c(C)c2)CC1 | -12.6% (inactive)
103 | COCc1cc(=O)[nH]c(-c2ccc(C(F)(F)F)cc2)n1 | 7.88% (inactive)
104 | O=S(=O)(Cc1noc(-c2ccc(OC(F)(F)F)cc2)n1)c1ccc(F)cc1 | -2.58% (inactive)
105 | Cc1ccc(C)c2c1cc(C)c1nnc(SCC(=O)Nc3cccc(C(=O)O)c3)n12 | 3.44% (inactive)
106 | CC1(C)CCSC(/C=C/c2ccccc2)=N1 | 10.2% (inactive)
107 | C=CCSc1nnc(NC(=O)c2ccc(NC(C)=O)cc2)s1 | 4.61% (inactive)
108 | CCOc1ccc(C2NC(=S)NC3=C2CCc2ccccc23)cc1 (centres undefined) | 5.83% (inactive)
109 | COc1ccc(Cl)cc1S(=O)(=O)N1CCC(O)(c2ccc(Cl)cc2)CC1 | 10.6% (inactive)
